Here are results for 57 compounds from ChEMBL document CHEMBL1250450, “Well-defined regions of the Plasmodium falciparum reticulocyte binding protein homologue 4 mediate interaction with red blood cell membrane” (J Med Chem, 2010).

As a reminder, the inhibition is the percentage by which the read-out fell short of the control.

Residues, ends and D or L forms follow the SMILES beside them.

For one assay, the system named is Plasmodium falciparum. The experiment in a line: Antiplasmodial activity against Plasmodium falciparum FCB2 assessed as inhibition of merozoite invasion of human erythrocytes at 200 uM after 18 hrs using hydroethidine staining by flow cytometry. The following applies: FCB2, 18 h. The class given is functional. A digest of the protocol:
(§1)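 Schizont-synchronized P. falciparum FCB-2 cultures incubated in triplicate with peptide (100 and 200 μM) using normal RBCs or, for the neuraminidase line, neuraminidase-treated RBCs. 37 °C for 18 h under 5% O2, 5% CO2, 90% N2. Cells washed with PBS, hydroethidine-labeled, read by flow cytometry (FL2). Inhibition controls were EGTA- and chloroquine-treated infected RBCs; uninfected RBCs served as invasion control.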
In general terms: In flow cytometry, cells or beads pass a laser one at a time.
Take H-KNSQNQHDINKTHHTNNNYD-OH: the inhibition at 200 µM came out at 37%.
Take H-LPEHIKQKSVSELNIYMKQI-OH: the inhibition at 200 µM is 41%.
H-FKQILELKEKEHYITNKHTY-OH: the inhibition at 200 µM is 46%.
Still for that read-out and setting: then H-EHTIYTLYQEIKTNLENIEQ-OH, with 72%; and H-NEEENEMGYGITNKRKNSET-OH, with 43%; and H-QNYNQENQEKSKMIDSENEK-OH, with 39%.

A further assay concerns Plasmodium falciparum. The experiment in a line: Antiplasmodial activity against Plasmodium falciparum FCB2 assessed as inhibition of merozoite invasion of neuraminidase pretreated human erythrocytes at 200 uM after 18 hrs using hydroethidine staining by flow cytometry. The class given is functional.
Conditions: not given
An outline of the steps: as §1
As to H-KNSQNQHDINKTHHTNNNYD-OH, the inhibition at 200 µM is 3%.
Turning to H-LPEHIKQKSVSELNIYMKQI-OH, the inhibition at 200 µM was found to be 42%.
For the compound H-FKQILELKEKEHYITNKHTY-OH, the inhibition at 200 µM is 47%.
The same measure, in the same setting: as for H-EHTIYTLYQEIKTNLENIEQ-OH, the figure is 71%; as for H-NEEENEMGYGITNKRKNSET-OH, 40%.
Same read-out and setting: then H-QNYNQENQEKSKMIDSENEK-OH, with 37%.

The species named for the next assay is Homo sapiens. Put plainly: Binding affinity to RBC membrane receptor in human RBC assessed as specific binding activity measured as ratio of specifically bound peptide/added peptide by gamma counter.
Conditions: not given
An outline of the steps:
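1 × 10^8 healthy-donor RBCs incubated in triplicate with four rising concentrations of 125I-peptide (0-560 nM), with or without unlabeled peptide, then washed in HBS (pH 7.4) and gamma-counted. Specific binding (total minus nonspecific) plotted against added peptide; the slope is the specific binding activity. The HABP cutoff is ≥2%.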
For `CC[C@H](C)[C@H](NC(=O)[C@H](CCC(N)=O)NC(=O)[C@H](CCC(N)=O)NC(=O)[C@H](CO)NC(=O)[C@H](Cc1ccc(O)cc1)NC(=O)[C@H](CC(N)=O)NC(=O)[C@@H](NC(=O)[C@H](CC(N)=O)NC(=O)[C@H](Cc1cnc[nH]1)NC(=O)[C@@H](NC(=O)[C@H](Cc1ccccc1)NC(=O)[C@@H](NC(=O)[C@H](CC(=O)O)NC(=O)[C@@H](N)CO)C(C)C)[C@H](C)O)[C@@H](C)CC)C(=O)N[C@@H](CC(C)C)C(=O)N[C@@H](CC(N)=O)C(=O)N[C@@H](Cc1ccc(O)cc1)C(=O)N[C@@H](CO)C(=O)N[C@@H](CCC(N)=O)C(=O)N[C@@H](C)C(=O)O`, the Activity was < 2%.
The same measure, in the same setting: as for H-FMQNETFKKNIDDKIKEMNNY-OH, the figure is < 2%; as for H-KINNNLKDITHIVINDNNTLY-OH, < 2%.
In the case of H-KYNLPQERIIKNYNHNGINN-OH, the Activity was < 2%.
In the case of H-NNLKDNIQININNIKSIIRNY-OH, the Activity was < 2%.
As for H-IQHYQTKFNINTNTKQLQQL-OH, the Activity is < 2%.
On the same count and under the same terms, then H-PPNSPFRSYYDKNLNKDINE-OH, with < 2%; and H-TFNMYYNDIQQIKIKINQNE-OH, with < 2%.
The same measure, in the same setting: as for H-NGQKLKTDIILNSFVQINSSY-OH, the figure is < 2%.
Regarding H-IFQKEFSEADNAHSEEKEEY-OH, the Activity was < 2%.
Consider H-NHVELYIKNFQKNKIQIHKN-OH, for which the Activity is < 2%.
Turning to H-KANLQDRDIKYIVQNNDANN-OH, the Activity is < 2%.
On the same count and under the same terms, then `CC[C@H](C)[C@H](NC(=O)[C@H](Cc1ccccc1)NC(=O)[C@H](Cc1ccccc1)NC(=O)[C@H](Cc1ccccc1)NC(=O)[C@H](C)NC(=O)[C@@H](NC(=O)[C@H](CO)NC(=O)[C@H](CO)NC(=O)[C@@H](N)CS)[C@H](C)O)C(=O)N[C@@H](CCCCN)C(=O)N[C@@H](CC(N)=O)C(=O)N[C@@H](CO)C(=O)N[C@@H](CC(N)=O)C(=O)N[C@@H](CCC(=O)O)C(=O)N1CCC[C@H]1C(=O)N[C@@H](Cc1cnc[nH]1)C(=O)N[C@@H](Cc1cnc[nH]1)C(=O)N[C@H](C(=O)N[C@@H](Cc1ccccc1)C(=O)N[C@@H](CC(N)=O)C(=O)N[C@@H](Cc1ccc(O)cc1)C(=O)O)[C@@H](C)CC`, with < 2%; and H-EKIGLRQMENRLKGKYEEIK-OH, with < 2%; and H-KEIKKVLPQLYIPKNEQEYI-OH, with < 2%.
As for H-LPEHIKQKSVSELNIYMKQI-OH, the Activity is > 2%.
Regarding H-DDNFIEYNILNADPDLRSHF-OH, the Activity is < 2%.
Take H-HIKQILINYIQECKPIQNIS-OH: the Activity was < 2%.
As to H-IIKNITSIYYKINILNILII-OH, the Activity is < 2%.
Take H-FKQILELKEKEHYITNKHTY-OH: the Activity was > 2%.
For H-LNIKDKDEKKRKNDNLINNY-OH, the Activity was < 2%.
Same read-out and setting: as for H-EHTIYTLYQEIKTNLENIEQ-OH, the figure is > 2%.
Regarding H-DIENIIKQNEHTESYKNLDT-OH, the Activity is < 2%.
Still for that read-out and setting: as for H-YTTFKYLQTLNKSLYDSIYK-OH, the figure is < 2%; as for H-FDQINQKYDDLTKNINQMND-OH, < 2%.
Same read-out and setting: as for `CC[C@H](C)[C@H](NC(=O)[C@H](Cc1ccc(O)cc1)NC(=O)[C@H](CCC(=O)O)NC(=O)[C@H](Cc1ccc(O)cc1)NC(=O)[C@H](CCC(=O)O)NC(=O)[C@H](CCCCN)NC(=O)[C@H](C)NC(=O)[C@H](C)NC(=O)[C@H](CC(N)=O)NC(=O)[C@@H](NC(=O)[C@H](C)NC(=O)[C@H](CC(N)=O)NC(=O)[C@H](CC(N)=O)NC(=O)[C@H](CO)NC(=O)[C@H](CC(N)=O)NC(=O)[C@H](NC(=O)[C@@H](N)Cc1ccccc1)[C@@H](C)CC)C(C)C)C(=O)N[C@H](C(=O)N[C@@H](CCCCN)C(=O)N[C@@H](Cc1ccc(O)cc1)C(=O)O)[C@@H](C)CC`, the figure is < 2%.
For the compound `CC[C@H](C)[C@H](NC(=O)[C@H](CC(N)=O)NC(=O)[C@H](CCCCN)NC(=O)[C@H](CCC(=O)O)NC(=O)[C@H](CC(N)=O)NC(=O)[C@@H](NC(=O)[C@H](Cc1cnc[nH]1)NC(=O)[C@H](CCC(=O)O)NC(=O)[C@H](CC(N)=O)NC(=O)[C@H](CC(N)=O)NC(=O)[C@@H](NC(=O)[C@H](CC(N)=O)NC(=O)[C@H](CC(N)=O)NC(=O)[C@H](CCC(=O)O)NC(=O)[C@H](CC(N)=O)NC(=O)[C@@H](NC(=O)[C@H](Cc1cnc[nH]1)NC(=O)[C@H](CCC(=O)O)NC(=O)[C@H](CC(N)=O)NC(=O)[C@@H](N)CC(N)=O)[C@H](C)O)[C@@H](C)CC)[C@H](C)O)C(=O)N[C@@H](Cc1ccc(O)cc1)C(=O)O`, the Activity was < 2%.
Same read-out and setting: then H-HKINNYSHNIEDLINQLQHK-OH, with < 2%; and H-EDEDENENEVENENEDFNDIY-OH, with < 2%.
On the same count and under the same terms, as for H-IQERNQNNQIVKELKYNKQI-OH, the figure is < 2%; as for H-LQLLKDIKEIQTKQIDTKINY-OH, < 2%; as for H-NISQNYNNHSLSFVHSINNH-OH, < 2%.
Same read-out and setting: as for H-NEEENEMGYGITNKRKNSET-OH, the figure is < 2%.
For H-MLETTKEQILLLWNNKKISQY-OH, the Activity was > 2%.
Same read-out and setting: as for H-QFYINEKNYNNNHDDHNDDH-OH, the figure is < 2%.
In the case of H-EKGKRGTSRNNNIHTNENNIY-OH, the Activity was < 2%.
Still for that read-out and setting: as for H-NYEHPNNYQQKNDEKISLQH-OH, the figure is < 2%.
The same measure, in the same setting: as for H-YNNNHDKQNEHKYNQGKSSG-OH, the figure is < 2%; as for H-LPVYFDEVEDEVEDEVEDED-OH, < 2%; as for H-IQNHKNKQETKLNTTTIQELY-OH, < 2%.
On the same count and under the same terms, as for H-KIHTLEELKILTQEINDKNVY-OH, the figure is < 2%.
As to H-CIKQTYNNNKSIESLKLKIN-OH, the Activity is < 2%.
Still for that read-out and setting: then H-TCHSIQTLLNNLISSKIIFKY-OH, with < 2%.
On the same count and under the same terms, then H-QEFNKKIQHFKEETQIMIWKY-OH, with < 2%; and H-DYSLLKLSYNKNQDIYKNIQ-OH, with < 2%; and H-NLTNSTQEYINQIKAIPTNL-OH, with < 2%.
Consider `CC[C@H](C)[C@H](NC(=O)[C@H](Cc1ccc(O)cc1)NC(=O)[C@H](CCC(=O)O)NC(=O)[C@H](CC(N)=O)NC(=O)[C@@H](NC(=O)[C@H](CCCCN)NC(=O)[C@@H](N)CCCCN)C(C)C)C(=O)N[C@@H](CC(N)=O)C(=O)N[C@@H](CC(N)=O)C(=O)N[C@@H](CO)C(=O)N[C@@H](CC(=O)O)C(=O)N[C@@H](CS)C(=O)N[C@@H](Cc1cnc[nH]1)C(=O)N[C@@H](CC(C)C)C(=O)N[C@H](C(=O)N[C@@H](CS)C(=O)N[C@@H](CO)C(=O)N[C@@H](CCCCN)C(=O)N[C@@H](Cc1ccc(O)cc1)C(=O)N[C@@H](CCCCN)C(=O)O)[C@@H](C)O` (H-KKVNEYINNSDCHLTCSKYK-OH), for which the Activity is < 2%.
The same measure, in the same setting: then H-INNLMIISFDKNKSSDLMLQY-OH, with < 2%.
On the same count and under the same terms, then `CC[C@H](C)[C@H](NC(=O)[C@@H](NC(=O)[C@H](CCCNC(=N)N)NC(=O)[C@H](CCC(N)=O)NC(=O)[C@H](CO)NC(=O)[C@@H](NC(=O)[C@H](CC(N)=O)NC(=O)[C@@H](NC(=O)[C@@H](NC(=O)[C@@H](N)CCCCN)[C@@H](C)O)[C@@H](C)CC)[C@H](C)O)[C@@H](C)O)C(=O)N[C@@H](CC(=O)O)C(=O)N[C@@H](CC(=O)O)C(=O)N[C@@H](CO)C(=O)N[C@@H](CC(N)=O)C(=O)N[C@@H](CCSC)C(=O)N[C@@H](CC(=O)O)C(=O)N[C@@H](CCCNC(=N)N)C(=O)N[C@@H](CC(N)=O)C(=O)N[C@@H](CC(N)=O)C(=O)N[C@@H](CCCNC(=N)N)C(=O)N[C@@H](Cc1ccc(O)cc1)C(=O)O`, with < 2%; and H-ELIPITQQIQTKMYTTNNIE-OH, with < 2%.
On the same count and under the same terms, as for H-IRKIYDIETIYQNDLHNIEE-OH, the figure is < 2%; as for H-QENITTFENQYKDLIIKMNH-OH, < 2%.
As to H-NNEHANEKNIYNEHTNENNI-OH, the Activity is < 2%.
Same read-out and setting: then H-YNTSSQQKNNLHTNNNSNSR-OH, with < 2%; and H-ITLLVSRKQLIYIEYIYFIN-OH, with < 2%.
